Columns and labels:
[1] = tested on: Enterococcus faecalis; experiment: Photodynamic inactivation of Enterococcus faecalis ATCC 29212 at the fluence of 80 J/cm2 light at 2 uM after 10 mins; assay type: functional
Summary of the method: (§1)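 Exponential cultures were used: bacteria about 10^8 cells/mL in BHI, Candida in YM. Cells were dark-incubated with dye for 10 min at room temperature, then washed and resuspended in PBS without Ca2+/Mg2+. Illumination used 30-nm band-pass red light (630, 652 or 660 ± 15 nm per dye) at 60–100 mW/cm2 and room temperature. Ten-fold serial dilutions were plated on BHI agar at 37 °C overnight. CFU survival was expressed relative to untreated cells, in triplicate.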

[2] = tested on: Escherichia coli; experiment: Photodynamic inactivation of Escherichia coli ATCC 25922 at the fluence of 80 J/cm2 light at 5 uM after 10 mins; assay type: functional; summary of the method: as §1
[3] = tested on: Candida albicans; experiment: Photodynamic inactivation of Candida albicans ATCC 18804 at the fluence of 80 J/cm2 light at 20 uM after 10 mins; assay type: functional; summary of the method: as §1
[4] = Partition coefficient, log P at pH 7.4; assay type: physicochemical; settings: octanol/water
[5] = tested on: Candida albicans; experiment: Cellular uptake in Candida albicans ATCC 18804 at 20 uM after 10 mins; assay type: functional, organism-based
Summary of the method: (§2)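 Exponential-phase cells (bacteria in BHI, yeast in YM, 37 °C, 150 rpm) were incubated with dye in the dark for 10 min at room temperature. Centrifugation at 1550g for 6 min removed unbound dye, and pellets were resuspended in PBS without Ca2+/Mg2+. Pellets were dissolved in 10% SDS for ≥24 h. Fluorescence peak height was read at the dye-specific excitation and emission, against SDS calibration curves. Means of three experiments.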

[6] = tested on: Candida albicans; experiment: Photodynamic inactivation of Candida albicans ATCC 18804 at the fluence of 4 J/cm2 light at 20 uM after 10 mins; assay type: functional; summary of the method: as §1
[7] = tested on: Escherichia coli; experiment: Photodynamic inactivation of Escherichia coli ATCC 25922 at the fluence of 32 J/cm2 light at 5 uM after 10 mins; assay type: functional; summary of the method: as §1
[8] = tested on: Enterococcus faecalis; experiment: Cellular uptake in Enterococcus faecalis ATCC 29212 at 2 uM after 10 mins; assay type: functional, organism-based; summary of the method: as §2
[9] = tested on: Enterococcus faecalis; experiment: Photodynamic inactivation of Enterococcus faecalis ATCC 29212 at the fluence of 8 J/cm2 light at 2 uM after 10 mins; assay type: functional; summary of the method: as §1
[10] = tested on: Escherichia coli; experiment: Photodynamic inactivation of Escherichia coli ATCC 25922 at the fluence of 64 J/cm2 light at 5 uM after 10 mins; assay type: functional; summary of the method: as §1
[11] = tested on: Candida albicans; experiment: Photodynamic inactivation of Candida albicans ATCC 18804 at the fluence of 64 J/cm2 light at 20 uM after 10 mins; assay type: functional; summary of the method: as §1
[12] = tested on: Enterococcus faecalis; experiment: Photodynamic inactivation of Enterococcus faecalis ATCC 29212 at the fluence of 64 J/cm2 light at 2 uM after 10 mins; assay type: functional; summary of the method: as §1
[13] = tested on: Escherichia coli; experiment: Cellular uptake in Escherichia coli ATCC 25922 at 5 uM after 10 mins; assay type: functional, organism-based; summary of the method: as §2

Compound: CC/N=c1/cc2oc3cc(N(CC)CC)ccc3nc-2c2ccccc12.Cl
- Activity [1]: 95%
- Activity [2]: 90%
- Activity [3]: >97%
- logD [4]: 2.69
- Drug uptake [5]: 75%

Compound: CC/N=c1/cc2[se]c3cc(N(CC)CC)ccc3nc-2c2ccccc12.Cl
- Activity [6]: > 99%
- Activity [7]: >100%
- Drug uptake [8]: 75%
- logD [4]: 2.08
- Activity [9]: >99.999%

Compound: CC/N=c1/cc2sc3cc(N(CC)CC)ccc3nc-2c2ccccc12.Cl
- Activity [10]: >99%
- Activity [11]: >98%
- Activity [12]: >99.9%
- Drug uptake [13]: 75%
- logD [4]: 2.76
